{"source": "ChEMBL document CHEMBL1124508", "about": "“E-ring desoxy analogues of etoposide” (J Med Chem, 1989)", "key": {"Mus musculus [1]": {"test_system": "Mus musculus", "assay": "Percent median survival time (T/C) of mice when administered intraperitoneally at dose 120 mg/kg", "type": "functional", "conditions": "route intraperitoneal", "procedure,_shortened": "(§1)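 P388 leukemia-bearing mice given drug ip on days 1 and 5, with dose expressed per injection. T/C is the median survival time of treated mice as a percent of saline-treated controls. Long-term survivors are mice alive out of total on day 30, when the experiment ended.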"}, "HCT cell line [2]": {"test_system": "HCT cell line", "assay": "The inhibition concentration against etoposide resistant HCT/VP35 cell growth after 72 hours", "type": "functional, cell-based", "conditions": "Homo sapiens", "procedure,_shortened": "(§2)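 Panel of human colon lines (HCT-116, etoposide sensitive; HCT/VP35, acquired-resistant; MOSER, inherently resistant) and mouse melanoma B16-F10. Viability is read by crystal violet protein stain, or by XTT vital stain for some HCT/VP35 and HCT-116 runs. IC50 is the dose reducing cell growth by 50% after 72 h versus controls. Values are averages of at least two runs.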"}, "[3]": {"assay": "Inhibitory selectivity against HCT/VP35 and HCT116 cell growth after 72 hours", "type": "functional, HCT-116", "procedure,_shortened": "(§3)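 Ratio of the HCT/VP35 IC50 to the HCT-116 IC50, as a measure of overcoming acquired etoposide resistance. The IC50 is the dose giving 50% growth reduction after 72 h versus controls, read by crystal violet or XTT stain. Values are averages of at least two runs.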"}, "Mus musculus [4]": {"test_system": "Mus musculus", "assay": "Anti-P388 Leukemia activity administered 150 mg/kg intraperitoneally, expressed as percent of the median survival time", "type": "functional", "conditions": "route intraperitoneal", "procedure,_shortened": "as §1"}, "Mus musculus [5]": {"test_system": "Mus musculus", "assay": "Anti-P388 Leukemia activity administered 30 mg/kg intraperitoneally, expressed as percent of the median survival time", "type": "functional", "conditions": "route intraperitoneal", "procedure,_shortened": "as §1"}, "Homo sapiens [6]": {"species": "Homo sapiens", "assay": "The inhibition concentration of MOSER cell growth after 72 hours", "type": "functional", "procedure,_shortened": "as §2"}, "B16-F10 [7]": {"test_system": "B16-F10", "assay": "The inhibition concentration of B16-F10 cell growth after 72 hours", "type": "functional, cell-based", "conditions": "Mus musculus, B16-F10, 72 h", "procedure,_shortened": "as §2"}, "Mus musculus [8]": {"test_system": "Mus musculus", "assay": "Maximum percent median survival time of mice when administered intraperitoneally at dose 60 mg/kg", "type": "functional", "conditions": "route intraperitoneal"}, "Mus musculus [9]": {"test_system": "Mus musculus", "assay": "Percent median survival time (T/C) of mice when administered intraperitoneally at dose 40 mg/kg", "type": "functional", "conditions": "route intraperitoneal", "procedure,_shortened": "as §1"}, "Mus musculus [10]": {"test_system": "Mus musculus", "assay": "Number of long time survivors (mice alive/total) when administered intraperitoneally at dose 80 mg/kg when tested in 4 mice", "type": "functional", "conditions": "route intraperitoneal", "procedure,_shortened": "as §1"}, "Mus musculus [11]": {"test_system": "Mus musculus", "assay": "Number of long time survivors (mice alive/total) when administered intraperitoneally at dose 60 mg/kg when tested in 4 mice", "type": "functional", "conditions": "route intraperitoneal", "procedure,_shortened": "as §1"}, "Mus musculus [12]": {"test_system": "Mus musculus", "assay": "Percent median survival time (T/C) of mice when administered intraperitoneally at dose 80 mg/kg", "type": "functional", "conditions": "route intraperitoneal", "procedure,_shortened": "as §1"}, "Mus musculus [13]": {"test_system": "Mus musculus", "assay": "Anti-P388 Leukemia activity administered 200 mg/kg intraperitoneally, expressed as percent of the median survival time", "type": "functional", "conditions": "route intraperitoneal", "procedure,_shortened": "as §1"}, "[14]": {"assay": "Inhibitory selectivity against HCT/VP35 and HCT116 cell growth after 72 hr IC50 value for etoposide in the parenthesis", "type": "functional, HCT-116", "procedure,_shortened": "as §3"}, "Mus musculus [15]": {"test_system": "Mus musculus", "assay": "Anti-P388 Leukemia activity administered 50 mg/kg intraperitoneally, expressed as percent of the median survival time", "type": "functional", "conditions": "route intraperitoneal", "procedure,_shortened": "as §1"}, "HCT-116 [16]": {"test_system": "HCT-116", "assay": "The inhibition concentration against etoposide sensitive HCT116 cell growth after 72 hours", "type": "functional, cell-based", "conditions": "Homo sapiens, HCT-116, 72 h", "procedure,_shortened": "as §2"}, "HCT cell line [17]": {"test_system": "HCT cell line", "assay": "In vitro inhibitory concentration against etoposide resistant HCT/VP35 cell growth after 72 hours", "type": "functional, cell-based", "conditions": "Homo sapiens", "procedure,_shortened": "as §2"}, "HCT-116 [18]": {"test_system": "HCT-116", "assay": "In vitro inhibitory concentration against etoposide sensitive HCT116 cell growth after 72 hours", "type": "functional, cell-based", "conditions": "Homo sapiens, HCT-116, 72 h", "procedure,_shortened": "as §2"}, "Homo sapiens [19]": {"species": "Homo sapiens", "assay": "In vitro inhibitory concentration against MOSER cell growth after 72 hours", "type": "functional", "procedure,_shortened": "as §2"}, "Mus musculus [20]": {"test_system": "Mus musculus", "assay": "Percent median survival time (T/C) of mice when administered intraperitoneally at dose 20 mg/kg", "type": "functional", "conditions": "route intraperitoneal", "procedure,_shortened": "as §1"}, "B16-F10 [21]": {"test_system": "B16-F10", "assay": "In vitro inhibitory concentration against B16-F10 cell growth after 72 hours", "type": "functional, cell-based", "conditions": "Mus musculus, B16-F10, 72 h", "procedure,_shortened": "as §2"}}}
{"compound": "COc1cc([C@@H]2c3cc4c(cc3[C@@H](O[C@@H]3O[C@@H]5CO[C@@H](C)O[C@H]5[C@H](O)[C@H]3O)[C@H]3COC(=O)[C@H]23)OCO4)cc(OC)c1O", "note": "[ETOPOSIDE]", "values": [{"measurement": "T/C", "setting": "Mus musculus [1]", "result": 447}]}
{"compound": "COc1cc(OC)cc([C@@H]2c3cc4c(cc3[C@@H](O[C@@H]3O[C@@H]5CO[C@@H](C)O[C@H]5[C@H](O)[C@H]3O)[C@H]3COC(=O)[C@H]23)OCO4)c1", "values": [{"measurement": "IC50", "setting": "HCT cell line [2]", "result": 3.4, "unit": "µg/mL"}, {"measurement": "Selectivity", "setting": "[3]", "result": 0.47}, {"measurement": "T/C", "setting": "Mus musculus [4]", "result": 175}, {"measurement": "T/C", "setting": "Mus musculus [5]", "result": 125}, {"measurement": "IC50", "setting": "Homo sapiens [6]", "result": 45.5, "unit": "µg/mL"}, {"measurement": "IC50", "setting": "B16-F10 [7]", "result": 25, "unit": "µg/mL"}]}
{"compound": "COC1=CC([C@@H]2c3cc4c(cc3[C@@H](O[C@@H]3O[C@@H]5CO[C@@H](C)O[C@H]5[C@H](O)[C@H]3O)[C@H]3COC(=O)[C@@H]32)OCO4)=CC(=O)C1=O", "values": [{"measurement": "Max T/C", "setting": "Mus musculus [8]", "result": ">595"}, {"measurement": "T/C", "setting": "Mus musculus [9]", "result": 274}, {"measurement": "LTS", "setting": "Mus musculus [10]", "result": 3}, {"measurement": "LTS", "setting": "Mus musculus [11]", "result": 2}, {"measurement": "T/C", "setting": "Mus musculus [12]", "result": ">621"}]}
{"compound": "C[C@@H]1OC[C@H]2O[C@@H](O[C@@H]3c4cc5c(cc4[C@@H](c4ccc(O)cc4)[C@H]4C(=O)OC[C@@H]43)OCO5)[C@H](O)[C@@H](O)[C@@H]2O1", "values": [{"measurement": "IC50", "setting": "HCT cell line [2]", "result": 85.1, "unit": "µg/mL"}, {"measurement": "T/C", "setting": "Mus musculus [13]", "result": 175}, {"measurement": "Selectivity", "setting": "[14]", "result": 1.4}, {"measurement": "T/C", "setting": "Mus musculus [15]", "result": 145}, {"measurement": "IC50", "setting": "Homo sapiens [6]", "result": 42.9, "unit": "µg/mL"}, {"measurement": "IC50", "setting": "B16-F10 [7]", "result": 43.4, "unit": "µg/mL"}, {"measurement": "IC50", "setting": "HCT-116 [16]", "result": 62.7, "unit": "µg/mL"}]}
{"compound": "COc1cc([C@@H]2c3cc4c(cc3[C@@H](O[C@@H]3O[C@@H]5CO[C@@H](C)O[C@H]5[C@H](O)[C@H]3O)[C@H]3COC(=O)[C@H]23)OCO4)ccc1O", "values": [{"measurement": "Selectivity", "setting": "[3]", "result": 12.3}, {"measurement": "T/C", "setting": "Mus musculus [9]", "result": 245}, {"measurement": "IC50", "setting": "HCT cell line [17]", "result": 5.4, "unit": "µg/mL"}, {"measurement": "IC50", "setting": "HCT-116 [18]", "result": 15.4, "unit": "µg/mL"}, {"measurement": "IC50", "setting": "Homo sapiens [19]", "result": 46.5, "unit": "µg/mL"}, {"measurement": "T/C", "setting": "Mus musculus [20]", "result": 190}, {"measurement": "IC50", "setting": "B16-F10 [21]", "result": 20.1, "unit": "µg/mL"}]}
